Experimental findings from ChEMBL document CHEMBL1124226, “Benzothiopyranoindazoles, a new class of chromophore modified anthracenedione anticancer agents. Synthesis and activity against murine leukemias” (J Med Chem, 1988) are described below.

The subject of series [1] is Mus musculus. The experiment in a line: The compound was evaluated in vivo for the optimal dose for activity against murine B-16 melanoma. The format is functional. A digest of the protocol: (§1)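 Murine B-16 melanoma in vivo. Optimal dose given as mg/kg per injection. Response is % T/C survival, with day-60 survivors reported as number per group (of 10 or 6).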
Series [2] has as its system P388. The series is described as follows: In vivo for the optimal dose for activity against P388 leukemia per injection. It is filed as functional, Mus musculus. Put shortly:
(§2)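 P388 leukemia in mice, drug given ip on days 1-5 (Q01D×5, IP/IP, NCI testing protocol). Optimum response taken over doses, expressed as mg/kg per injection. Read-outs are %T/C survival and net log cell kill (Schabel method). Cured mice are included in the %T/C and net kill calculations.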

For series [3], the species on record is Mus musculus. The series is described as follows: % T/C survival against murine B-16 melanoma (day 60 surv). It is filed as functional. A digest of the protocol: as §1
For series [4], the system named is P388. The experiment in a line: Percentage T/C survival (treated vs control) against P388 leukemia (day 30 surv). The format is functional, Mus musculus. Put shortly:
as §2

A further series has as its system P388 leukemia (mouse). The experiment in a line: Net log value for P388 leukemia cell kill in mice was determined.
In series [5] the test system is Mus musculus. The series is described as follows: The compound was evaluated in vivo for the optimal dose for activity against of B-16 leukemia per injection. It is filed as functional. The following applies: in the assay text read “B-16 melanoma” for “B-16 leukemia”. A digest of the protocol: as §1
The next series concerns L1210. The series is described as follows: In vitro for its inhibitory activity against murine L1210 leukemia. The format is functional, cell-based. The following applies: Mus musculus.

Each structure is given as a SMILES string.

Turning to `O=C1c2c(O)ccc(O)c2C(=O)c2c(NCCNCCO)ccc(NCCNCCO)c21` [MITOXANTRONE], the Dose amounted to 0.6 mg/kg in the series on Mus musculus [1] and 1.25 mg/kg in the series on P388 [2]. Further, the values for the T/C in the series listed under Mus musculus [3] and in the series on P388 [4] were 265% and 291%, respectively.

Turning to `Cl.Nc1ccc2c3c(nn2CCNCCO)-c2ccccc2Sc13.O`, the Dose in the series with Mus musculus [1] and with P388 [2] was 25 mg/kg throughout. Besides, in the series on P388 leukemia (mouse), the “Net log cell kill” value amounted to 4.3. In addition, the values for the T/C in the series listed under Mus musculus [3] and in the series on P388 [4] were 259% and 188%, respectively.

As to `Br.CCN(CC)CCn1nc2c3c(c(NCCN)ccc31)Sc1ccccc1-2`, the Dose was 6.3 mg/kg in the series on Mus musculus [5] and 12.5 mg/kg in the series with P388 [2]. Besides, the “Net log cell kill” value in the series with P388 leukemia (mouse) is > 6.6. This compound also had a T/C in the series listed under Mus musculus [3] of 159%. Moreover, in the series on L1210, the half-inhibitory concentration (IC50) is 30 nM.

As for `CCN(CC)CCn1nc2c3c(c(NCCN)ccc31)Sc1cc(O)ccc1-2.Cl.O`, the figures for the Dose in the series with Mus musculus [1] and in the series on P388 [2] were 7.5 mg/kg and 6.3 mg/kg, respectively. The T/C is 281% in the series listed under Mus musculus [3] and 280% in the series on P388 [4]. The IC50 with L1210 came to 71 nM.

Turning to `CCN(CC)CCn1nc2c3c(c(NCCNCCO)ccc31)Sc1ccc(O)cc1-2.Cl.O`, the Dose with Mus musculus [1] and in the series with P388 [2] was 1.5 mg/kg in each case. Moreover, the “Net log cell kill” value in the series with P388 leukemia (mouse) stood at 4.5. Further, the T/C amounted to 183% in the series listed under Mus musculus [3] and 200% with P388 [4]. Moreover, half-maximal inhibition in the series on L1210 (IC50) required 4.8 nM.

On to `CCN(CC)CCn1nc2c3c(c(NCCNCCO)ccc31)Sc1ccccc1-2.Cl.O`, for which the Dose in the series with Mus musculus [1] was 12 mg/kg; in the series with P388 [2], 12.5 mg/kg. Besides, in the series on P388 leukemia (mouse), the “Net log cell kill” value is > 6.8. Moreover, the results for the T/C in the series listed under Mus musculus [3] and in the series on P388 [4] were 273% and 280%, respectively. Besides, the IC50 in the series with L1210 is 28 nM.
